Laboratory results: ChEMBL document CHEMBL1268915, “Optimization of a series of dipeptides with a P3 threonine residue as non-covalent inhibitors of the chymotrypsin-like activity of the human 20S proteasome” (Bioorg Med Chem Lett, 2010)
Active and inactive are the calls of the source. The rule behind the calls is not given here.

Experiments:
[1] = Inhibition of chymotrypsin-like activity of human 20s proteasome beta5 subunit in human erythrocyte assessed as hydrolysis of Ac-WLA-AMC fluorogenic substrate
[2] = (§1) Inhibition of TNF-alpha-induced NF-kappaB activation in human HEK293 cells after 3 hrs by luciferase reporter gene assay; type: cell-based; details: HEK293, 3 h
Outline: (§2)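 NF-κB-luciferase reporter in HEK293 cells (10,000 per well). Cells were pre-incubated with compound for 1 h, then stimulated with 10 ng/ml TNF-α for 3 h with compound still present. IC50 and percentage inhibition were reported as means of at least three independent experiments.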

[3] = tested on: HEK293; experiment: as §1; type: cell-based; parameters: concentration or dose not given beside the values; details: dose or concentration not given here; outline: as §2
[4] = Cytotoxicity against human Calu6 cells assessed as cellular ATP level after 72 hrs by luminescence-based ATPlite assay; type: cell-based, Calu-6; details: read-out: LC50
Outline: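 Calu6 cells, 2000 per well, incubated with compound for 72 h. Viability read as cellular ATP by luminescence (ATPlite). Values are means of at least three independent experiments.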

[5] = Inhibition of chymotrypsin-like activity of human 20s proteasome beta-1 subunit in human erythrocyte assessed as hydrolysis of Ac-WLA-AMC fluorogenic substrate
[6] = Inhibition of chymotrypsin-like activity of human 20s proteasome beta2 subunit in human erythrocyte assessed as hydrolysis of Ac-WLA-AMC fluorogenic substrate
[7] = molecular target: Cathepsin B (Homo sapiens) (UniProt P07858); experiment: Inhibition of human cathepsin B at 100uM
[8] = molecular target: Procathepsin L (Homo sapiens) (UniProt P07711); experiment: Inhibition of human cathepsin L at 100uM
[9] = molecular target: T1, Coagulation factor XII (Homo sapiens) (UniProt P00748); experiment: Inhibition of human coagulation factor beta 12a at 100 uM
T1 sequence (whole entry): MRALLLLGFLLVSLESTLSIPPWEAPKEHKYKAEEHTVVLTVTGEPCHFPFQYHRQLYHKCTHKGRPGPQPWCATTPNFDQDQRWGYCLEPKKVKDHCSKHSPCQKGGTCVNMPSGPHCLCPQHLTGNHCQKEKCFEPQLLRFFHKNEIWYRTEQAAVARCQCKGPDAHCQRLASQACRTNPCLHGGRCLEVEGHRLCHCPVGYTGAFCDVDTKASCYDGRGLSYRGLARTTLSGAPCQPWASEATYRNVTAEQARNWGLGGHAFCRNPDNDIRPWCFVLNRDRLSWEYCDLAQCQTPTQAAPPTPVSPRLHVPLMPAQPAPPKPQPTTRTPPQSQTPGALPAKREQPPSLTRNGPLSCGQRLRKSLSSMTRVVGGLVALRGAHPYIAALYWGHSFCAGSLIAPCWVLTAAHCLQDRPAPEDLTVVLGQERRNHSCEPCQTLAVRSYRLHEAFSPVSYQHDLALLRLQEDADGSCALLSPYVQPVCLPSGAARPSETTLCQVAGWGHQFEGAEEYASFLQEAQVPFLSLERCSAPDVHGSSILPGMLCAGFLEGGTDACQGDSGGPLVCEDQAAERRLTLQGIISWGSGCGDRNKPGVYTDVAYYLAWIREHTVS

[10] = organism: Homo sapiens; experiment: Inhibition of human chymotrypsin at 100 uM
[11] = organism: Homo sapiens; experiment: Inhibition of human elastase at 100 uM
[12] = molecular target: Plasminogen (Homo sapiens) (UniProt P00747); experiment: Inhibition of human plasmin at 100 uM
[13] = molecular target: Prothrombin (Homo sapiens) (UniProt P00734); experiment: Inhibition of human thrombin at 100 uM
[14] = molecular target: Tissue-type plasminogen activator (Homo sapiens) (UniProt P00750); experiment: Inhibition of tissue plasminogen activator at 100 uM
[15] = molecular target: Trypsin (Homo sapiens) (UniProt P07477+P07478+P35030); experiment: Inhibition of human trypsin at 100 uM; type: protein assay
[16] = molecular target: T2, Calpain-1 catalytic subunit (Homo sapiens) (UniProt P07384); experiment: Inhibition of human calpain 1 at 100 uM
T2 sequence (whole entry): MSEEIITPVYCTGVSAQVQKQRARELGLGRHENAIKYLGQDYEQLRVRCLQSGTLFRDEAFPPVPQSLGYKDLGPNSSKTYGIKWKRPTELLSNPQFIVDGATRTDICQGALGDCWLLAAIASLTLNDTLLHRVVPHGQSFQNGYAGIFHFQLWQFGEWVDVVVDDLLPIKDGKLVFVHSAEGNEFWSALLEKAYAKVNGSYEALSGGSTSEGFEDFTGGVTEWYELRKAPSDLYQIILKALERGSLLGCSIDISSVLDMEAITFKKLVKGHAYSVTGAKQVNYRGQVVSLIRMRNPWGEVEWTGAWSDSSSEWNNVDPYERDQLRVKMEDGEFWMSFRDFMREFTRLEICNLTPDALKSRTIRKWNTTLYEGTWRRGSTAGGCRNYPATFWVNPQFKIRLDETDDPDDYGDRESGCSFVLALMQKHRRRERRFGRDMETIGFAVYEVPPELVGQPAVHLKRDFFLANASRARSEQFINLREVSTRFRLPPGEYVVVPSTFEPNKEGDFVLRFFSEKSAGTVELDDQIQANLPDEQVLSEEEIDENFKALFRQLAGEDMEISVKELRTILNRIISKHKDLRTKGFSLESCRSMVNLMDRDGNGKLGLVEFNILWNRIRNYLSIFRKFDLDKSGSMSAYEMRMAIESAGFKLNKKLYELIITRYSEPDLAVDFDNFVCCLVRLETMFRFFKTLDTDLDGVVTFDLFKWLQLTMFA

Chain of Plasminogen (Homo sapiens) (P00747 97-580 limits assumed): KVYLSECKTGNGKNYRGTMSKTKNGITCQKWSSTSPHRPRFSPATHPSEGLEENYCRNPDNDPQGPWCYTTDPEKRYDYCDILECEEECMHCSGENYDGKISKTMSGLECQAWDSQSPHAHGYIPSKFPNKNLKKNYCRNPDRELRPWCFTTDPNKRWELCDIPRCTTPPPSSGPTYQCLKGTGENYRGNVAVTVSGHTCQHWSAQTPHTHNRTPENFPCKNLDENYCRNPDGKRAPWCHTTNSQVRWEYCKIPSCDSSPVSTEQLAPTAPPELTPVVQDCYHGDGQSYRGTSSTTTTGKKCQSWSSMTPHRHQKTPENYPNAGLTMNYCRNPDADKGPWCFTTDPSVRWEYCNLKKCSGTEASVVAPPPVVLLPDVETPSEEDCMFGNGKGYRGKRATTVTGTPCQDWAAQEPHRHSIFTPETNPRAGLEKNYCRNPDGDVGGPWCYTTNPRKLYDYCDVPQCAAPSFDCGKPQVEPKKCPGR
Chain of Plasminogen (Homo sapiens) (P00747 581-810 limits assumed): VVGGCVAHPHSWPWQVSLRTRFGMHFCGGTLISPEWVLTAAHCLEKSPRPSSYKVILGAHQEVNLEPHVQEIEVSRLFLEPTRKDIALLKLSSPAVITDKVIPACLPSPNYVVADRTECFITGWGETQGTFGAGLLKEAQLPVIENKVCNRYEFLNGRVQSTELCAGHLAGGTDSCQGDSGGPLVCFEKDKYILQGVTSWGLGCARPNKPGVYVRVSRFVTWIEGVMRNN
Chain of Procathepsin L (Homo sapiens) (P07711 114-333 limits assumed): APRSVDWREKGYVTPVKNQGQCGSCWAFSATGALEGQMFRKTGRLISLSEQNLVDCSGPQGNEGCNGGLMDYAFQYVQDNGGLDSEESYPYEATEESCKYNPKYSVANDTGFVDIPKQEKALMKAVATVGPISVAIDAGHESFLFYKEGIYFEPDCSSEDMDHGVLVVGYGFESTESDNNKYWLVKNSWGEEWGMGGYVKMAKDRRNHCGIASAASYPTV
Chain of Tissue-type plasminogen activator (Homo sapiens) (P00750 36-562 limits assumed): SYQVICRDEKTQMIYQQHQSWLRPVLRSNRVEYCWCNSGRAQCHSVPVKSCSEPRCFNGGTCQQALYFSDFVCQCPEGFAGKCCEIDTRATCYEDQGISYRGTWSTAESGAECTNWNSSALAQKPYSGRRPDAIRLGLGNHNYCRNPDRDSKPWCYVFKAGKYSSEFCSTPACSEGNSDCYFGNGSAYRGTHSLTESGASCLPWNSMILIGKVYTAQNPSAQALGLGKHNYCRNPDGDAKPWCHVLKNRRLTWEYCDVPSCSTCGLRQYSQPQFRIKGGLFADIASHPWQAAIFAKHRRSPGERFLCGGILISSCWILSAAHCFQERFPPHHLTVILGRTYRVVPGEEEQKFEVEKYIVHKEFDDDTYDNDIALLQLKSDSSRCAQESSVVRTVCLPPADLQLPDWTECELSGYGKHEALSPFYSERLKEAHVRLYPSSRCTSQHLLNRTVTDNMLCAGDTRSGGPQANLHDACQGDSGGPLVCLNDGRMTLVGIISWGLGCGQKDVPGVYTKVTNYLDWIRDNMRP

| Compound | IC50 [1] [µM] | IC50 [2] [µM] | inhibition [3] [%] | CC50 at 72 h [4] [µM] | IC50 [5] [µM] | IC50 [6] [µM] | inhibition [7] | inhibition [8] | inhibition [9] | inhibition [10] | inhibition [11] | inhibition [12] | inhibition [13] | inhibition [14] | inhibition [15] | inhibition [16] |
| --- | --- | --- | --- | --- | --- | --- | --- | --- | --- | --- | --- | --- | --- | --- | --- | --- |
| Cc1ccc(CNC(=O)[C@H](CCc2ccccc2)NC(=O)[C@@H](NC(=O)c2ccc(OCc3ccccc3)cc2)[C@@H](C)O)cc1 | 0.02 | 0.12 | 81 | 0.38 | > 20 | > 20 | Active | Active | Active | Active | Active | Active | Active | Active | Active | Active |
| COc1ccc2c(c1)CC(C(=O)N[C@H](C(=O)N[C@@H](CCc1ccccc1)C(=O)NCc1ccc(C)cc1)[C@@H](C)O)CC2 (stereo partly specified) | 0.02 | 0.095 | 89 | 2.3 | > 20 | > 20 | Active | Active | Active | Active | Active | Active | Active | Active | Active | Active |
| COc1ccc2c(c1)C(CC(=O)N[C@H](C(=O)N[C@@H](CCc1ccccc1)C(=O)NCc1ccc(C)cc1)[C@@H](C)O)CC2=O (stereo partly specified) | 0.025 | 0.32 | 89 | 1.2 | > 20 | > 20 | Active | Active | Active | Active | Active | Active | Active | Active | Active | Active |
| Cc1ccc(CNC(=O)[C@H](CCc2ccccc2)NC(=O)[C@@H](NCc2ccc(OCc3ccccc3)cc2)[C@@H](C)O)cc1 | 3.1 | > 50 | 37 | 14 | > 20 | > 20 | Active | Active | Active | Active | Active | Active | Active | Active | Active | Active |
| Cc1ccc(CNC(=O)[C@H](CCc2ccccc2)NC(=O)[C@H](CCc2ccccc2)NC(=O)Cc2cccc(Oc3ccccc3)c2)cc1 | 1.1 | > 50 | 28 | > 25 | > 20 | > 20 | Active | Active | Active | Active | Active | Active | Active | Active | Active | Active |
| C[C@@H](O)[C@H](NC(=O)c1ccc(OCc2ccccc2)cc1)C(=O)N[C@@H](CCc1ccccc1)C(=O)NCc1ccccc1Cl | 0.013 | 0.029 | 87 | 0.29 | > 20 | > 20 | Active | Active | Active | Active | Active | Active | Active | Active | Active | Active |
| CCNC(=O)[C@H](CCc1ccccc1)NC(=O)[C@@H](NC(=O)c1ccc(OCc2ccccc2)cc1)[C@@H](C)O | 0.44 | 2.6 | 98 | 5.1 | > 20 | > 20 | Active | Active | Active | Active | Active | Active | Active | Active | Active | Active |
| Cc1ccc(CNC(=O)[C@H](CCc2ccccc2)NC(=O)[C@@H](NC(=O)C(=O)c2c[nH]c3ccccc23)[C@@H](C)O)cc1 | 0.0073 | 0.09 | 100 | 0.136 | > 20 | > 20 | Active | Active | Active | Active | Active | Active | Active | Active | Active | Active |
| COC[C@H](NC(=O)Cc1cccc(OCc2ccccc2)c1)C(=O)N[C@@H](CCc1ccccc1)C(=O)NCc1ccc(C)cc1 | 0.074 | 0.34 | 78 | 0.22 | > 20 | > 20 | Active | Active | Active | Active | Active | Active | Active | Active | Active | Active |
| Cc1ccc(CNC(=O)[C@H](CCc2ccccc2)NC(=O)[C@@H](NC(=O)Cc2cccc(Oc3ccccc3)c2)[C@@H](C)O)cc1 | 0.45 | 24 | 30 | 15 | > 20 | > 20 | Active | Active | Active | Active | Active | Active | Active | Active | Active | Active |
| C[C@@H](O)[C@H](NC(=O)c1ccc(OCc2ccccc2)cc1)C(=O)N[C@@H](CCc1ccccc1)C(=O)N(C)Cc1ccccc1 | 9.1 | 4.4 | 86 | 6.6 | > 20 | > 20 | Active | Active | Active | Active | Active | Active | Active | Active | Active | Active |
